ChEMBL document CHEMBL1135980, “Novel angular benzophenazines: dual topoisomerase I and topoisomerase II inhibitors as potential anticancer agents” (J Med Chem, 2002)
pIC50: −log10 of the molar value.

How the values were obtained:
NCI-H69 [1] = test: Rf is the resistance factor and is the ratio of the IC50 on the resistant cell line over the IC50 on the parental H69/P cell line; assay type: functional, Homo sapiens
Method in brief: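 Resistance factor computed as IC50 in H69/LX4 (Pgp-overexpressing) divided by IC50 in H69/P. Both IC50s come from a 5-6 day Alamar Blue proliferation assay.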

NCI-H69 [2] = test: Cytotoxicity measured using the drug resistant, P-glycoprotein (Pgp) expressing human small cell lung carcinoma cell line H69/LX4; assay type: functional, cell-based
Method in brief: (§1)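 H69/P (parental) or H69/LX4 (P-glycoprotein-overexpressing) human SCLC cells; compound added, then 5-6 days incubation; proliferation read with Alamar Blue.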

NCI-H69 [3] = test: Cytotoxicity measured using the H69 parental (H69/P) human small cell lung carcinoma cell line; assay type: functional, cell-based; method in brief: as §1

SMILES	Rf (NCI-H69 [1])	pIC50 (NCI-H69 [2])	pIC50 (NCI-H69 [3])
CN(C)CCNC(=O)c1cccc2nc3ccc4c(Br)cccc4c3nc12	2.2	6.77	7.11
CN(C)CCNC(=O)c1cccc2nc3ccc4ccc(O)cc4c3nc12	3.3	6.55	7.07
COC(=O)c1cccc2c1ccc1nc3cccc(C(=O)NCCN(C)C)c3nc12	0.9	7.04	6.99
CN(C)CCNC(=O)c1cccc2nc3ccc4c(OCCO)cccc4c3nc12	0.8	6.63	6.52
Cc1cccc2c1ccc1nc3cccc(C(=O)NCCN(C)C)c3nc12	0.8	7.01	6.93
COc1cccc2c1ccc1nc3cccc(C(=O)N[C@@H](CN(C)C)[C@H](C)O)c3nc12	1	7.72	7.72
CN(C)CCNC(=O)c1cccc2nc3ccc4c(C#N)cccc4c3nc12	1.5	6.83	7.00
COc1cccc2c1ccc1nc3cccc(C(=O)NC(C)(C)CN(C)C)c3nc12	1.5	6.19	6.36
COc1cccc2c1ccc1nc3cccc(C(=O)N[C@@H](C)CN(C)C)c3nc12	1.3	6.92	7.02
CCOC(=O)COc1cccc2c1ccc1nc3cccc(C(=O)NCCN(C)C)c3nc12	0.9	6.30	6.23
COc1cccc2c1ccc1nc3cccc(C(=O)N[C@H](CO)CN(C)C)c3nc12	1.2	7.60	7.70
CCNC(=O)Oc1cccc2c1ccc1nc3cccc(C(=O)NCCN(C)C)c3nc12	1.6	6.99	7.19
CN(C)CCNC(=O)c1cccc2nc3ccc4c(S(C)(=O)=O)cccc4c3nc12	2.8	5.42	5.87
CNc1ccc2nc3ccc4c(OC)cccc4c3nc2c1C(=O)NCCN(C)C	1.1	6.84	6.90
CN(C)CCNC(=O)c1cccc2nc3ccc4ccc([N+](=O)[O-])cc4c3nc12	1.1	6.99	7.03
CCOc1cccc2c1ccc1nc3cccc(C(=O)NCCN(C)C)c3nc12	3.7	6.74	7.31
COC(=O)C(CN(C)C)NC(=O)c1cccc2nc3ccc4c(OC)cccc4c3nc12 (stereo unspecified)	>10	< 5.30	6.33

SMILES	Rf (NCI-H69 [1])	pIC50 (NCI-H69 [2])	pIC50 (NCI-H69 [3])
COc1cccc2c1ccc1nc3cccc(C(=O)NCCN4CCCC4)c3nc12	1.9	7.11	7.40
CN(C)CCNC(=O)c1cccc2nc3ccc4c(F)cccc4c3nc12	0.7	7.11	6.95
CN(C)CCNC(=O)c1cccc2nc3ccc4c(OCCCC#N)cccc4c3nc12	1.5	7.24	7.41
COc1cccc2c1ccc1nc3cccc(C(=O)NCCCN(C)C)c3nc12	1.3	6.22	6.33
COc1cccc2c1ccc1nc3ccc(O)c(C(=O)NCCN(C)C)c3nc12	1	6.97	6.99
CN(C)CCNC(=O)c1cccc2nc3ccc4cc([N+](=O)[O-])ccc4c3nc12	1.4	7.16	7.31
COc1cccc2c1ccc1nc3ccc(N)c(C(=O)NCCN(C)C)c3nc12	0.85	7.54	7.47
CN(C)CCNC(=O)c1cccc2nc3ccc4c(N(S(C)(=O)=O)S(C)(=O)=O)cccc4c3nc12	>2.3	< 5.30	5.67
CN(C)CCNC(=O)c1cccc2nc3ccc4c(C(=O)O)cccc4c3nc12	–	< 5.30	< 5.30
COCCOc1cccc2c1ccc1nc3cccc(C(=O)NCCN(C)C)c3nc12	1.4	6.91	7.05
CC(=O)COc1cccc2c1ccc1nc3cccc(C(=O)NCCN(C)C)c3nc12	3.1	6.86	7.35
CC(=O)Nc1cccc2c1ccc1nc3cccc(C(=O)NCCN(C)C)c3nc12	>10.7	< 5.30	6.33
COc1cccc2c1ccc1nc3c(C)ccc(C(=O)NCCN(C)C)c3nc12	1.9	6.77	7.06
COc1cccc2c1ccc1nc3cccc(C(=O)NC(CN(C)C)C(C)C)c3nc12 (stereo unspecified)	0.7	7.60	7.46
COc1cccc2c1ccc1nc3cccc(C(=O)NCCN4CCCCC4)c3nc12	2.1	6.48	6.81
CN(C)CCNC(=O)c1cccc2nc3ccc4c(OCC(=O)O)cccc4c3nc12	>1.3	< 5.30	5.42
COc1cccc2c1ccc1nc3cccc(C(=O)NC(C)CN(C)C)c3nc12 (stereo unspecified)	1.4	7.36	7.52
